Data published in ChEMBL document CHEMBL5724801, “EUbOPEN Chemogenomics Library - Multiplex” (2024).
Several values for one entry are separate records, joined by “and”; a condition that tells them apart may be missing. Equal entries are not always repeated.

Tested on: U2OS
Assay: Multiplex assay against U2OS
Assay type: toxicity, cell-based
Conditions: human
Method in brief: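 Values for tubulin, mitochondrial-mass and membrane-permeability phenotypes are per cents of cells with healthy nuclei. These cells were identified by CellPathfinder machine-learning gating of live cells that had been stained at seeding with Hoechst33342, BioTracker Green Microtubule Cytoskeleton Dye, MitoTracker Red and Annexin V Alexa Fluor 680 and imaged on a CQ1 microscope at 37°C and 5% CO2 after compound addition. The gating first set Hoechst high-intensity objects apart from normal cells, then split normal cells into healthy, pyknosed or fragmented nuclei, and pyknosed cells into mitotic or apoptotic.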

[1] = 12 h, 1 µM, compound concentration 1 uM
[2] = 12 h, 10 µM, compound concentration 10 uM
[3] = 24 h, 1 µM, compound concentration 1 uM
[4] = 24 h, 10 µM, compound concentration 10 uM
[5] = 48 h, 1 µM, compound concentration 1 uM
[6] = 48 h, 10 µM, compound concentration 10 uM

SMILES: CCCCCCNC(=O)Nc1ccc(S(=O)(=O)Nc2ccc(CCNC[C@H](O)COc3ccc(O)cc3)cc2)cc1 [L-755507]
- Population Apoptotic (%) [1]: 86% and 100%
- Population Fragmented Nuclei (%) [1]: 22% and 18%
- Population Healthy Nuclei (%) [1]: 67% and 75%
- Population Hoechst High Intensity Objects (%) [1]: 4% and 0%
- Population Membrane Permeable-Phenotype (%) [1]: 4% and 10%
- Population Mitochondria Different-Phenotype (%) [1]: 4% and 1%
- Population Mitotic Cells (%) [1]: 13% and 0%
- Population Normal (%) [1]: 95% and 99%
- Population Pyknosed Nuclei (%) [1]: 9% and 5%
- Population Tubulin-Different-Phenotype (%) [1]: 4% and 5%
- Total Cell Count [1]: 231 and 120
- Population Apoptotic (%) [2]: 60% and 72%
- Population Fragmented Nuclei (%) [2]: 31% and 19%
- Population Healthy Nuclei (%) [2]: 59% and 72%
- Population Hoechst High Intensity Objects (%) [2]: 3% and 2%
- Population Membrane Permeable-Phenotype (%) [2]: 13% and 19%
- Population Mitochondria Different-Phenotype (%) [2]: 11% and 15%
- Population Mitotic Cells (%) [2]: 40% and 27%
- Population Normal (%) [2]: 96% and 97%
- Population Pyknosed Nuclei (%) [2]: 9% and 8%
- Population Tubulin-Different-Phenotype (%) [2]: 10% and 15%
- Total Cell Count [2]: 282 and 140
- Population Apoptotic (%) [3]: 83% and 92%
- Population Fragmented Nuclei (%) [3]: 22% and 23%
- Population Healthy Nuclei (%) [3]: 66% and 67%
- Population Hoechst High Intensity Objects (%) [3]: 4% and 2%
- Population Membrane Permeable-Phenotype (%) [3]: 5% and 11%
- Population Mitochondria Different-Phenotype (%) [3]: 5% and 1%
- Population Mitotic Cells (%) [3]: 16% and 7%
- Population Normal (%) [3]: 95% and 97%
- Population Pyknosed Nuclei (%) [3]: 11% and 9%
- Population Tubulin-Different-Phenotype (%) [3]: 3% and 5%
- Total Cell Count [3]: 285 and 143
- Population Apoptotic (%) [4]: 85% and 88%
- Population Fragmented Nuclei (%) [4]: 25% and 14%
- Population Healthy Nuclei (%) [4]: 65% and 79%
- Population Hoechst High Intensity Objects (%) [4]: 2%
- Population Membrane Permeable-Phenotype (%) [4]: 7% and 9%
- Population Mitochondria Different-Phenotype (%) [4]: 4% and 5%
- Population Mitotic Cells (%) [4]: 14% and 11%
- Population Normal (%) [4]: 97%
- Population Pyknosed Nuclei (%) [4]: 9% and 6%
- Population Tubulin-Different-Phenotype (%) [4]: 3% and 6%
- Total Cell Count [4]: 307 and 149
- Population Apoptotic (%) [5]: 78% and 91%
- Population Fragmented Nuclei (%) [5]: 14% and 26%
- Population Healthy Nuclei (%) [5]: 74% and 61%
- Population Hoechst High Intensity Objects (%) [5]: 1% and 4%
- Population Membrane Permeable-Phenotype (%) [5]: 6% and 12%
- Population Mitochondria Different-Phenotype (%) [5]: 3% and 5%
- Population Mitotic Cells (%) [5]: 21% and 8%
- Population Normal (%) [5]: 98% and 95%
- Population Pyknosed Nuclei (%) [5]: 11% and 12%
- Population Tubulin-Different-Phenotype (%) [5]: 3% and 6%
- Total Cell Count [5]: 422 and 188
- Population Apoptotic (%) [6]: 80% and 94%
- Population Fragmented Nuclei (%) [6]: 19% and 13%
- Population Healthy Nuclei (%) [6]: 70% and 78%
- Population Hoechst High Intensity Objects (%) [6]: 2% and 1%
- Population Membrane Permeable-Phenotype (%) [6]: 7%
- Population Mitochondria Different-Phenotype (%) [6]: 2% and 3%
- Population Normal (%) [6]: 97% and 98%
- Population Pyknosed Nuclei (%) [6]: 9% and 7%
- Population Tubulin-Different-Phenotype (%) [6]: 4% and 6%
- Total Cell Count [6]: 419 and 242

SMILES: CN1CCN2c3ncccc3Cc3ccccc3C2C1 (configuration not stated) [MIRTAZAPINE]
- Population Apoptotic (%) [1]: 82% and 100%
- Population Fragmented Nuclei (%) [1]: 21%
- Population Healthy Nuclei (%) [1]: 67% and 72%
- Population Hoechst High Intensity Objects (%) [1]: 1%
- Population Membrane Permeable-Phenotype (%) [1]: 3% and 5%
- Population Mitochondria Different-Phenotype (%) [1]: 1% and 6%
- Population Mitotic Cells (%) [1]: 17% and 0%
- Population Normal (%) [1]: 99% and 98%
- Population Pyknosed Nuclei (%) [1]: 11% and 6%
- Population Tubulin-Different-Phenotype (%) [1]: 2% and 3%
- Population Apoptotic (%) [2]: 73% and 66%
- Population Fragmented Nuclei (%) [2]: 19% and 13%
- Population Healthy Nuclei (%) [2]: 71% and 82%
- Population Hoechst High Intensity Objects (%) [2]: 3%
- Population Membrane Permeable-Phenotype (%) [2]: 6% and 3%
- Population Mitochondria Different-Phenotype (%) [2]: 5% and 4%
- Population Mitotic Cells (%) [2]: 26% and 33%
- Population Normal (%) [2]: 96%
- Population Pyknosed Nuclei (%) [2]: 8% and 3%
- Population Tubulin-Different-Phenotype (%) [2]: 6% and 0%
- Population Apoptotic (%) [3]: 85% and 100%
- Population Fragmented Nuclei (%) [3]: 15% and 26%
- Population Healthy Nuclei (%) [3]: 76% and 63%
- Population Hoechst High Intensity Objects (%) [3]: 2% and 3%
- Population Membrane Permeable-Phenotype (%) [3]: 5% and 3%
- Population Mitochondria Different-Phenotype (%) [3]: 3%
- Population Mitotic Cells (%) [3]: 14% and 0%
- Population Normal (%) [3]: 97% and 96%
- Population Pyknosed Nuclei (%) [3]: 8% and 10%
- Population Tubulin-Different-Phenotype (%) [3]: 2% and 4%
- Population Apoptotic (%) [4]: 89% and 83%
- Population Fragmented Nuclei (%) [4]: 18% and 9%
- Population Healthy Nuclei (%) [4]: 71% and 85%
- Population Hoechst High Intensity Objects (%) [4]: 2% and 0%
- Population Membrane Permeable-Phenotype (%) [4]: 4% and 5%
- Population Mitochondria Different-Phenotype (%) [4]: 2%
- Population Mitotic Cells (%) [4]: 10% and 16%
- Population Normal (%) [4]: 97% and 99%
- Population Pyknosed Nuclei (%) [4]: 9% and 5%
- Population Tubulin-Different-Phenotype (%) [4]: 0% and 5%
- Total Cell Count [4]: 314 and 108
- Population Apoptotic (%) [5]: 83% and 92%
- Population Fragmented Nuclei (%) [5]: 12% and 20%
- Population Healthy Nuclei (%) [5]: 76% and 68%
- Population Hoechst High Intensity Objects (%) [5]: 2% and 4%
- Population Membrane Permeable-Phenotype (%) [5]: 4% and 8%
- Population Mitochondria Different-Phenotype (%) [5]: 2% and 4%
- Population Mitotic Cells (%) [5]: 16% and 7%
- Population Normal (%) [5]: 97% and 95%
- Population Pyknosed Nuclei (%) [5]: 10% and 11%
- Population Tubulin-Different-Phenotype (%) [5]: 3% and 1%
- Population Apoptotic (%) [6]: 95% and 100%
- Population Fragmented Nuclei (%) [6]: 15% and 12%
- Population Healthy Nuclei (%) [6]: 75% and 78%
- Population Hoechst High Intensity Objects (%) [6]: 2%
- Population Membrane Permeable-Phenotype (%) [6]: 7% and 3%
- Population Mitochondria Different-Phenotype (%) [6]: 4% and 3%
- Population Mitotic Cells (%) [6]: 5% and 0%
- Population Normal (%) [6]: 97%
- Population Pyknosed Nuclei (%) [6]: 9%
- Population Tubulin-Different-Phenotype (%) [6]: 5% and 3%
- Total Cell Count [6]: 435 and 170
